Screening data from PubChem.
The list is not random: actives were taken first. Their share in the collection is about 2.9%.
HEK293 NFkB inh – inhibitors of the PMA/ionomycin-induced NF-kB reporter in HEK293 cells | HEK-293 NF-kB luciferase reporter, luminescence | inhibition, % at 3 µM | 62,000 compounds, 0.21% hits;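 active means inhibition above the mean of all tested compounds plus 3 SD, cut at about 40% in these data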;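 further: 0% = stimulated DMSO wells and 100% = 10 µM reference inhibitor 5653914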
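System: NF-kB luciferase reporter HEK-293 cells | Replication: Single test | Control set: DMSO vs reference inhibitor | Evaluation: % inhibition | Schedule: 1 h pretreatment, 16 h stimulation, 37 °C | Probe or stimulus: PMA with ionomycin | Compound dosing: One dose, 3 µM | Detection: Luciferase luminescence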
Jurkat viability – reduces viability or proliferation of Jurkat cells. Jurkat E6.1 viability, ATP luminescence, 48 h. inhibition, % at 4 µM. 56,000 compounds, 1.2% hits. AID 463;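 active means inhibition above the mean inhibition of all tested compounds plus 3 SD, cut at about 28% in these data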
SF-1 act – activates the human nuclear receptor SF-1; 65,000 compounds, 1.9% hits; CHO-K1 Gal4-SF-1 LBD luciferase reporter; % increase over DMSO SF-1-specific signal; Q13285; activation, % at 10 µM;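 active means activation above the mean activation of all tested compounds plus 3 SD, cut at about 50% in these data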
Target sequence (Q13285 whole entry, looked up, the tested form may be a part): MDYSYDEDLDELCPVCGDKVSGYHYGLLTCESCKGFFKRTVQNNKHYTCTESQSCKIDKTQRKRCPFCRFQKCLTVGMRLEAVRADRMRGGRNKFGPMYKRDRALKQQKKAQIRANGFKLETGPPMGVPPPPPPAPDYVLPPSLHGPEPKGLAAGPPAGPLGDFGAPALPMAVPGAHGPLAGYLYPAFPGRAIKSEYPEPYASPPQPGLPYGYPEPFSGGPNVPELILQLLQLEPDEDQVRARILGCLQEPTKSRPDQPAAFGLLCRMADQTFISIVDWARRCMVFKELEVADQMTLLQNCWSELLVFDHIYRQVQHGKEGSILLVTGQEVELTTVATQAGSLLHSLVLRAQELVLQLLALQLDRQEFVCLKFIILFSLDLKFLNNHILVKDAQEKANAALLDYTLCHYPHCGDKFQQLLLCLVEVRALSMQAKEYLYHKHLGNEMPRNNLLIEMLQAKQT
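material = CHO-K1 cells with Gal4–hSF-1 LBD chimera plus Gal4-driven luciferase | compound = 10 µM single point, 1% DMSO | incubation = 20 h compound exposure at 37 °C after 1 h cell settling | measured by = SteadyLite luciferase luminescence | evaluation = percent activation relative to DMSO median and mock-transfected background | control set = DMSO negative control and −SF1 background wells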
RORa activator – activators of human nuclear receptor RORA; activation, % at 10 µM; 65,000 compounds, 1.5% hits; CHO-K1 Gal4-RORA LBD luciferase reporter, luminescence; percent increase over mock-subtracted basal signal; AID 560;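 active means activation above the mean of all tested compounds plus 3 SD, cut at about 49% in these data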;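 further: 0% = DMSO-treated RORA cells and 100% = added signal equal to DMSO minus mock-transfected cells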
MT1-MMP txn act – activates MT1-MMP transcription | HT1080 MT1-MMP promoter luciferase reporter, luminescence, overnight; hits give high values | activation factor at 10 µM | 86,000 compounds, 0.16% hits;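 active means activation factor of at least 2 for MT1-MMP transcription at 10 µM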
* = called active by the depositor; · = no result given.

SMILES | HEK293 NFkB inh | Jurkat viability | SF-1 act | RORa activator | MT1-MMP txn act
O=C1C(C=NCc2ccccn2)=C(O)c2ccccc21 | -32 | 7 | 55* | 47 | 1.7
O=c1c2c3c(sc2nc2n1CCCS2)CCCC3 | · | · | 71* | 39 | 1.7
CC(NC(=O)CCC1COc2ccccc2O1)c1ccccc1 (stereo not drawn) | · | · | · | · | 1.1
COc1ccc(C2NC(=O)NC3=C2CCc2ccccc23)cc1 (stereo not drawn) | 0 | 72* | 41 | 24 | 1.1
Cc1nnc(NC(=O)c2cc3n(n2)C(C(F)(F)F)CC(C2CC2)N3)s1 (stereo not drawn) | 0 | 2 | -7 | 3 | 1
CN(C)S(=O)(=O)N1CCN(S(=O)(=O)c2ccc(F)cc2)CC1 | 17 | -6 | -3 | -6 | 1.1
CCOc1ccc(NC(=O)c2ccccc2OC)cc1 | -19 | 1 | 73* | 49* | 1.6
N=c1c2c(n(Cc3ccccc3)c3c1CCC3)CCC2 | 7 | 64* | 1 | -32 | 1.2
C/C=C(\CS(=O)(=O)c1ccccc1)S(=O)(=O)c1ccccc1 | 2 | 0 | -15 | -32 | 1.1
CCCCn1cnc2c(cnn2-c2ccc(F)cc2)c1=O | 1 | 6 | 43 | 34 | ·
N#CC1=C(N)N(c2ccccc2Sc2ccccc2)C(=O)C1 | 3 | 0 | -10 | -4 | 1.2
O=C(Nc1ccc(N2CCCC2)cc1)c1cccc(F)c1 | -27 | 69* | -37 | 19 | 0.5
CCOC(=O)c1ccccc1NC1c2ccccc2C(=O)N1c1ccc(C)cn1 (stereo not drawn) | -4 | -3 | 62* | 22 | ·
O=C(O)C1C2C=CC(C2)C1C(=O)NC1CCS(=O)(=O)C1 (stereo not drawn) | 12 | -6 | -6 | 17 | 1.1
COc1ccc(NC(=O)c2sc(SC)nc2N)cc1 | -36 | -2 | 61* | 62* | 1.7
Cc1ccc(C2NC(=O)c3ccccc3N2)s1 (stereo not drawn) | -17 | 75* | 89* | 77* | 0.6
O=C(O)c1ccc(COc2ccc(CO)cc2Cl)cc1 | -8 | 4 | 37 | 5 | 1.7
O=C(COc1ccccc1)Nc1nccs1 | · | · | · | · | 1.3
COC(=O)Nc1ccc(Oc2ccccc2)cc1 | 9 | 2 | 4 | -6 | 1.1
CCOc1ccc2nc(NC(=O)CSc3ccccc3)sc2c1 | · | · | · | · | 1.2
O=S1(=O)C=C(Sc2nc3cc(Cl)ccc3o2)c2ccccc21 | 32 | 99* | -71 | -75 | 1.2
CC1=CC(C)(C)Nc2ccc(OC(=O)c3cccnc3)cc21 | 44* | 17 | 10 | -12 | 0.8
c1ccc(-c2noc(C34CC5CC(CC(C5)C3)C4)n2)cc1 | · | · | · | · | 1.2
CCOC(=O)c1c(NC(=O)c2cc(C3CC3)on2)sc2c1CCCC2 | -9 | -2 | 11 | -21 | 1.1
O=C(CN1C2CCCC1CC(NC(=O)c1ccccc1)C2)Nc1nccs1 (stereo not drawn) | · | · | · | · | 1.1
SMILES | HEK293 NFkB inh | Jurkat viability | SF-1 act | RORa activator | MT1-MMP txn act
CCCCNc1ncnc2c1cnn2-c1ccccc1 | -27 | 90* | 40 | 63* | 0.7
Cc1oc(C(C)(C)C)cc1C(=O)Nc1ccc2c(c1)OCCO2 | -20 | -1 | 57* | 64* | 1.8
COc1cccc(-c2nc(-c3ccc(NC(=O)c4cccnc4)cc3)no2)c1 | -13 | -4 | 55* | 51* | 1.3
COc1cc(NC2c3ccccc3C(=O)N2c2ccc(C)cn2)cc(OC)c1OC (stereo not drawn) | -6 | -4 | 43 | 20 | 1.3
Cc1csc2nc(CSc3nc4ccccc4o3)cn12 | · | · | 61* | -5 | 1.7
COc1ccc(-c2nsc3c(N4CCN(C(=O)c5ccco5)CC4)ncnc23)cc1 | 8 | -7 | 17 | 24 | 1.5
CC1CC(C)CN(c2ncnc3c2cnn3Cc2ccc(Cl)cc2)C1 (stereo not drawn) | 16 | 1 | -10 | 17 | 1.1
Cc1cc(C)c(NC(=O)c2ccoc2C)c(C)c1 | · | · | · | · | 1.2
c1c2c(cc3sc(N4CCOCC4)nc13)OCCO2 | 33 | 5 | -65 | -69 | 0.2
O=C(c1ccc(-c2ccccc2)cc1)N1CCCC1 | 18 | -7 | 11 | -3 | 1.4
CCOC(=O)c1[nH]c(C)c(C(=O)Nc2ccccc2F)c1C | 4 | 89* | 83* | 110* | 1.2
CN(C)c1ccc(NC(=O)Nc2ccc3snnc3c2)cc1 | 14 | -5 | 48 | 56* | 1.3
CCc1c2c(nc3cccc(OC)c13)OC(CC)C2 (stereo not drawn) | · | · | · | · | 1.2
Cc1c(-c2nc(N)nc(Nc3ccccc3)n2)oc2ccccc12 | -20 | 15 | 162* | 89* | 2*
O=C(C1COc2ccccc2O1)N1CCc2ccccc21 (stereo not drawn) | 6 | 1 | 54* | 30 | 1.5
Cc1cc(NC(=O)c2noc3c2CCCCC3)no1 | 4 | -1 | 39 | 58* | 1.7
Cc1ccccc1OCc1nc2c3cnn(C)c3ncn2n1 | -22 | · | 37 | 50* | 1.7
O=C(Nc1nc2ccccc2s1)c1ccc(Cl)s1 | -78 | 4 | 98* | 34 | 1
Clc1ccc2nc(N3CCCCC3)sc2c1 | -48 | -7 | 65* | 29 | 1.8
O=C1CN(C(=O)OCc2ccccc2)c2ccccc2N1 | -10 | · | 47 | 51* | 1.4
CCOc1ccc(OC(=O)c2cccnc2)cc1 | 2 | 6 | -11 | 10 | 1.2
CCc1cc2c(=O)n(Cc3ccco3)c(SCC(=O)N3CCCc4ccccc43)nc2s1 | 9 | 2 | -12 | -21 | 1.1
Cc1nn(-c2ccccc2)c(C)c1C(=O)OCC(=O)c1c(N)n(CC(C)C)c(=O)n(C)c1=O | 17 | 38* | -55 | -48 | 1.2
Cc1ccc(N=Cc2c(O)n(-c3cc(Cl)ccc3N3CCOCC3)c(=O)c3ccccc23)cc1C | · | · | · | · | 1
CCOC(=O)c1ccc(NC(=O)c2ccc(CN3CCOCC3)cc2)cc1 | 31 | 53* | 5 | -6 | 1
SMILES | HEK293 NFkB inh | Jurkat viability | SF-1 act | RORa activator | MT1-MMP txn act
O=c1c2c3c(sc2nc2n1CCCC2)CCCCC3 | · | · | · | · | 1.7
COC(=O)c1ccc(C(NC(=O)OCc2ccccc2)/C(F)=C/[C@@H](C)C(=O)NCCO)cc1 (stereo partly drawn) | · | · | · | · | 1.1
Cc1n[nH]c(C)c1S(=O)(=O)N(CC(=O)Nc1ccc2c(c1)OCCO2)c1ccc(C(C)C)cc1 | 22 | 0 | -5 | 27 | 1.2
CCN1CCN(Cc2ccc(OCc3ccccc3)cc2)CC1 | -3 | 6 | 57* | 47 | 1
CCN(CC)S(=O)(=O)c1ccc(S(=O)(=O)N(CC(=O)Nc2ccccc2)Cc2ccco2)cc1 | · | · | · | · | 1
C[C@@H](C(=O)Nc1ccc2ccccc2c1)[C@H]1C[C@]1(C)[C@H](NS(=O)(=O)c1ccc2ccccc2c1)c1ccccc1 | · | · | · | · | 1.2
O=C(CN1C(=O)CCS(=O)(=O)c2ccccc21)Nc1cccc(Cl)c1 | 11 | · | -14 | -6 | 1
Cc1cc(C(=O)OCC(=O)NCc2ccco2)c(C)n1-c1ccc(F)cc1 | 30 | 75* | 37 | 28 | 0.5
COc1ccc(-c2cc(-c3ccccc3O)[nH]n2)cc1OC | -2 | -2 | 23 | -9 | 1.2
CN(CC(=O)O/N=C(\N)c1cccc([N+](=O)[O-])c1)S(=O)(=O)c1ccccc1 | · | · | · | · | 1
CCOC(=O)CC(=O)CSc1nc2ccc(C)cc2cc1C#N | -17 | 12 | 72* | 20 | 1.5
